Published values pooled from the literature.
Each line is one published result; the experiments were not run side by side. pIC50, pKd, pKi: −log10 of the molar value.
Spike glycoprotein: Spike glycoprotein (Severe acute respiratory syndrome coronavirus 2, UniProt P0DTC2)
SLC18A2: Synaptic vesicular amine transporter (SLC18A2, Homo sapiens, UniProt Q05940)

CC[C@H](C)[C@H](NC(=O)[C@H](CCCCNC(=O)CN(CCNC(=O)CN(CCNC(=O)CN(CCNC(=O)CN(CCNC(=O)[C@H](CCCNC(=N)N)NC(C)=O)C(=O)Cn1ccc(N)nc1=O)C(=O)Cn1cnc2c(=O)[nH]c(N)nc21)C(=O)Cn1cnc2c(=O)[nH]c(N)nc21)C(=O)Cn1ccc(N)nc1=O)NC(=O)[C@H](CC(=O)O)NC(=O)[C@H](CO)NC(=O)[C@@H](NC(=O)[C@H](CCCNC(=N)N)NC(=O)[C@H](CCSC)NC(=O)[C@H](CO)NC(=O)[C@H](C)NC(=O)[C@H](CCC(=O)O)NC(=O)[C@H](C)NC(=O)[C@H](Cc1c[nH]cn1)NC(=O)CNC(=O)[C@H](CC(C)C)NC(=O)[C@H](CCC(=O)O)NC(=O)[C@H](CC(=O)O)NC(=O)[C@H](CC(C)C)NC(=O)[C@H](CC(C)C)NC(=O)[C@H](CCCNC(=N)N)NC(=O)[C@H](CS)NC(=O)[C@H](CCCC(=O)NCCN(CC(=O)NCCN(CC(=O)NCCN(CC(=O)NCCN(CC(=O)N[C@@H](CCCNC(=N)N)C(N)=O)C(=O)Cn1cnc2c(=O)[nH]c(N)nc21)C(=O)Cn1ccc(N)nc1=O)C(=O)Cn1ccc(N)nc1=O)C(=O)Cn1cnc2c(=O)[nH]c(N)nc21)NC(=O)[C@H](CCC(=O)O)NC(=O)[C@H](Cc1ccc(O)cc1)NC(=O)[C@@H](NC(=O)[C@H](CCCCN)NC(=O)[C@H](CCC(N)=O)NC(=O)[C@H](CC(C)C)NC(=O)[C@@H](NC(=O)[C@H](Cc1c[nH]c2ccccc12)NC(=O)[C@H](CCC(=O)O)NC(=O)[C@H](CCCCN)NC(=O)[C@H](CC(=O)O)NC(C)=O)[C@@H](C)CC)[C@@H](C)CC)C(C)C)C(=O)N[C@@H](Cc1ccc(O)cc1)C(=O)N[C@@H](CCC(=O)O)C(=O)N[C@@H](Cc1ccccc1)C(=O)N[C@@H](CCSC)C(=O)N[C@@H](CCCCN)C(=O)N[C@@H](CCCCN)C(N)=O  pKd (Spike glycoprotein; binding; SPR): 7.57
Cn1c(=O)c2[nH]cnc2n(C)c1=O  pIC50 (Solute carrier family 22 member 11 (SLC22A11, Homo sapiens, UniProt Q9NSA0); transporter uptake; inhibitor): 5.25
COc1cc(CCNC(C)c2ccccc2O)c(OC)cc1C#N (stereo not drawn)  pKi (Alpha-2A adrenergic receptor (ADRA2A, Homo sapiens, UniProt P08913); cell-free assay; radioligand): 6.04
CCOC(=O)c1ccc(OC(=O)CCCCCN=C(N)N)cc1  pIC50 (Plasminogen (PLG, Homo sapiens, UniProt P00747); enzyme activity; inhibitor): 6.50
O=c1[nH]c2ccccc2n1CCCN1CCC(n2c(=O)[nH]c3cc(Cl)ccc32)CC1  pIC50 (SLC18A2; transporter uptake; inhibitor): 7.24
COc1ccc(C(=O)Nc2ccc3c(c2)C=CCP(=O)(O)O3)cc1  pKi (Carbonic anhydrase 1 (CA1, Homo sapiens, UniProt P00915); enzyme activity; inhibitor; stopped-flow): < 5.00
O=c1[nH]c2ccccc2n1C1CCN(CCCC(c2ccc(F)cc2)c2ccc(F)cc2)CC1  pIC50 (SLC18A2; transporter uptake; inhibitor; radiometric; cell membranes): 6.41
O=C(Nc1ccc2c(c1)C=CCP(=O)(O)O2)c1ccccc1Br  pKi (Carbonic anhydrase 2 (CA2, Homo sapiens, UniProt P00918); enzyme activity; inhibitor; stopped-flow): < 5.00
CC[C@H](C)[C@H](NC(=O)[C@H](CCCCNC(=O)CN(CCNC(=O)CN(CCNC(=O)CN(CCNC(=O)CN(CCNC(=O)[C@H](CCCNC(=N)N)NC(C)=O)C(=O)Cn1ccc(N)nc1=O)C(=O)Cn1cnc2c(=O)[nH]c(N)nc21)C(=O)Cn1cnc2c(=O)[nH]c(N)nc21)C(=O)Cn1ccc(N)nc1=O)NC(=O)[C@H](CC(=O)O)NC(=O)[C@H](CO)NC(=O)[C@@H](NC(=O)[C@H](CCCNC(=N)N)NC(=O)[C@H](CCSC)NC(=O)[C@H](CO)NC(=O)[C@H](C)NC(=O)[C@H](CCC(=O)O)NC(=O)[C@H](C)NC(=O)[C@H](Cc1c[nH]cn1)NC(=O)CNC(=O)[C@H](CC(C)C)NC(=O)[C@H](CCC(=O)O)NC(=O)[C@H](CC(=O)O)NC(=O)[C@H](CC(C)C)NC(=O)[C@H](CC(C)C)NC(=O)[C@H](CCCNC(=N)N)NC(=O)[C@H](CCS)NC(=O)[C@H](CCCC(=O)NCCN(CC(=O)NCCN(CC(=O)NCCN(CC(=O)NCCN(CC(=O)N[C@@H](CCCNC(=N)N)C(N)=O)C(=O)Cn1cnc2c(=O)[nH]c(N)nc21)C(=O)Cn1ccc(N)nc1=O)C(=O)Cn1ccc(N)nc1=O)C(=O)Cn1cnc2c(=O)[nH]c(N)nc21)NC(=O)[C@H](CCC(=O)O)NC(=O)[C@H](Cc1ccc(O)cc1)NC(=O)[C@@H](NC(=O)[C@H](CCCCN)NC(=O)[C@H](CCC(N)=O)NC(=O)[C@H](CC(C)C)NC(=O)[C@@H](NC(=O)[C@H](Cc1c[nH]c2ccccc12)NC(=O)[C@H](CCC(=O)O)NC(=O)[C@H](CCCCN)NC(=O)[C@H](CC(=O)O)NC(C)=O)[C@@H](C)CC)[C@@H](C)CC)C(C)C)C(=O)N[C@@H](Cc1ccc(O)cc1)C(=O)N[C@@H](CCC(=O)O)C(=O)N[C@@H](Cc1ccccc1)C(=O)N[C@@H](CCSC)C(=O)N[C@@H](CCCCN)C(=O)N[C@@H](CCCCN)C(N)=O  pKd (Spike glycoprotein; binding; SPR): 8.28
